Source: ChEMBL document CHEMBL1128508, “Synthesis and biological evaluation of radioiodinated phospholipid ether stereoisomers” (J Med Chem, 1995)

Experiments:
Rattus norvegicus [1] = assay: Biodistribution in tumor 24 hours after iv injection in walker tumor bearing rat; type: ADME, organism-based; settings: in vivo
Method in brief: (§1)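 Female Sprague–Dawley rats (200–250 g) were inoculated in the right hind limb with 5.0 × 10⁶ Walker 256 cells in saline and used 6–10 days later, when tumors averaged 10 g. The radioiodinated agent, in 2–3% Tween-20/saline after ethanol removal, was given as 5–10 μCi in 0.5 mL by tail vein to anesthetized rats. Tissues were dissected, weighed and counted with decay correction. Values are % ID/g, mean ± SEM, n = 3.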

Rattus norvegicus [2] = assay: Biodistribution in ovary 48 hours after iv injection in walker tumor bearing rat; type: ADME, organism-based, Female gonad; settings: in vivo; method in brief: as §1
Rattus norvegicus [3] = assay: Biodistribution in plasma 24 hours after iv injection in walker tumor bearing rat; type: ADME, organism-based; settings: in vivo; method in brief: as §1
Rattus norvegicus [4] = assay: Biodistribution in tumor 48 hours after iv injection in walker tumor bearing rat; type: ADME, organism-based; settings: in vivo; method in brief: as §1
Rattus norvegicus [5] = assay: Biodistribution in duodenum 24 hours after iv injection in walker tumor bearing rat; type: ADME, organism-based; settings: in vivo; method in brief: as §1
Rattus norvegicus [6] = assay: Biodistribution in blood 48 hours after iv injection in walker tumor bearing rat; type: ADME, organism-based; settings: in vivo; method in brief: as §1
Rattus norvegicus [7] = assay: Biodistribution in spleen 48 hours after iv injection in walker tumor bearing rat; type: ADME, organism-based; settings: in vivo; method in brief: as §1
Rattus norvegicus [8] = assay: Biodistribution in muscle 48 hours after iv injection in walker tumor bearing rat; type: ADME, organism-based, Muscle tissue; settings: in vivo; method in brief: as §1
Rattus norvegicus [9] = assay: Biodistribution in thyroid 48 hours after iv injection in walker tumor bearing rat; type: ADME, organism-based, Thyroid gland; settings: in vivo; method in brief: as §1
Rattus norvegicus [10] = assay: Biodistribution in blood 24 hours after iv injection in walker tumor bearing rat; type: ADME, organism-based; settings: in vivo; method in brief: as §1
Rattus norvegicus [11] = assay: Biodistribution in thyroid 24 hours after iv injection in walker tumor bearing rat; type: ADME, organism-based, Thyroid gland; settings: in vivo; method in brief: as §1
Rattus norvegicus [12] = assay: Biodistribution in injected site 48 hours after iv injection in walker tumor bearing rat; type: ADME, organism-based; settings: in vivo; method in brief: as §1
Rattus norvegicus [13] = assay: Biodistribution in spleen 24 hours after iv injection in walker tumor bearing rat; type: ADME, organism-based; settings: in vivo; method in brief: as §1
Rattus norvegicus [14] = assay: Biodistribution in kidney 48 hours after iv injection in walker tumor bearing rat; type: ADME, organism-based; settings: in vivo; method in brief: as §1
Rattus norvegicus [15] = assay: Biodistribution in plasma 48 hours after iv injection in walker tumor bearing rat; type: ADME, organism-based; settings: in vivo; method in brief: as §1
Rattus norvegicus [16] = assay: Ratio of the biodistribution in tumor to blood 48 hours after iv injection in walker tumor bearing rat; type: ADME, organism-based; settings: in vivo
Method in brief: (§2)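 Walker 256 tumor-bearing female Sprague–Dawley rats were given 5–10 μCi of radioiodinated agent in Tween-20/saline iv by tail vein (n = 3 per time point). After dissection and decay-corrected counting, tumor % ID/g was divided by blood or liver % ID/g.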

Rattus norvegicus [17] = assay: Ratio of the biodistribution in tumor to liver 48 hours after iv injection in walker tumor bearing rat; type: ADME, organism-based; settings: in vivo; method in brief: as §2
Rattus norvegicus [18] = assay: Biodistribution in muscle 24 hours after iv injection in walker tumor bearing rat; type: ADME, organism-based, Muscle tissue; settings: in vivo; method in brief: as §1
Rattus norvegicus [19] = assay: Biodistribution in liver 48 hours after iv injection in walker tumor bearing rat; type: ADME, organism-based; settings: in vivo; method in brief: as §1
Rattus norvegicus [20] = assay: Ratio of the biodistribution in tumor to liver 24 hours after iv injection in walker tumor bearing rat; type: ADME, organism-based; settings: in vivo; method in brief: as §2
Rattus norvegicus [21] = assay: Biodistribution in duodenum 48 hours after iv injection in walker tumor bearing rat; type: ADME, organism-based; settings: in vivo; method in brief: as §1
Rattus norvegicus [22] = assay: Biodistribution in ovary 24 hours after iv injection in walker tumor bearing rat; type: ADME, organism-based, Female gonad; settings: in vivo; method in brief: as §1
Rattus norvegicus [23] = assay: Biodistribution in kidney 24 hours after iv injection in walker tumor bearing rat; type: ADME, organism-based; settings: in vivo; method in brief: as §1
Rattus norvegicus [24] = assay: Ratio of the biodistribution in tumor to blood 24 hours after iv injection in walker tumor bearing rat; type: ADME, organism-based; settings: tumour; method in brief: as §2
Rattus norvegicus [25] = assay: Biodistribution in liver 24 hours after iv injection in walker tumor bearing rat; type: ADME, organism-based; settings: in vivo; method in brief: as §1
Rattus norvegicus [26] = assay: Biodistribution in lung 48 hours after iv injection in walker tumor bearing rat; type: ADME, organism-based; settings: in vivo; method in brief: as §1
Rattus norvegicus [27] = assay: Biodistribution in lung 24 hours after iv injection in walker tumor bearing rat; type: ADME, organism-based; settings: in vivo; method in brief: as §1
Rattus norvegicus [28] = assay: Biodistribution in injected site 24 hours after iv injection in walker tumor bearing rat; type: ADME, organism-based; settings: in vivo; method in brief: as §1

ID/g (Rattus norvegicus [1]) | ID/g (Rattus norvegicus [2]) | ID/g (Rattus norvegicus [3]) | ID/g (Rattus norvegicus [4]) | ID/g (Rattus norvegicus [5]) | ID/g (Rattus norvegicus [6]) | ID/g (Rattus norvegicus [7]) | ID/g (Rattus norvegicus [8]) | ID/g (Rattus norvegicus [9]) | ID/g (Rattus norvegicus [10]) | ID/g (Rattus norvegicus [11]) | ID/g (Rattus norvegicus [12]) | ID/g (Rattus norvegicus [13]) | ID/g (Rattus norvegicus [14]) | ID/g (Rattus norvegicus [15]) | ID/g (Rattus norvegicus [16]) | ID/g (Rattus norvegicus [17]) | ID/g (Rattus norvegicus [18]) | ID/g (Rattus norvegicus [19]) | ID/g (Rattus norvegicus [20]) | Compound | other results
0.78% | 0.14% | 0.06% | 0.45% | 1.04% | 0.03% | 0.1% | 0.02% | 13.69% | 0.07% | 10.33% | 0.24% | 0.43% | 0.16% | 0.03% | 15 | 2 | 0.05% | 0.23% | 1.5 | CO[C@@H](COCCCCCCCCCCCCc1cccc(I)c1)COP(=O)([O-])OCC[N+](C)(C)C | ID/g (Rattus norvegicus [21]): 0.23%; ID/g (Rattus norvegicus [22]): 0.31%; ID/g (Rattus norvegicus [23]): 0.37%; ID/g (Rattus norvegicus [24]): 11.1; ID/g (Rattus norvegicus [25]): 0.53%; ID/g (Rattus norvegicus [26]): 0.14%; ID/g (Rattus norvegicus [27]): 0.35%; ID/g (Rattus norvegicus [28]): 0.26%
0.85% | 0.27% | 0.1% | 0.56% | 1.12% | 0.05% | 0.17% | 0.03% | 24.44% | 0.07% | 47.22% | 0.17% | 0.42% | 0.24% | 0.05% | 11.2 | 1.6 | 0.04% | 0.35% | 1.1 | COC(COCCCCCCCCCCCCc1cccc(I)c1)COP(=O)([O-])OCC[N+](C)(C)C (racemic) | ID/g (Rattus norvegicus [21]): 0.44%; ID/g (Rattus norvegicus [22]): 0.37%; ID/g (Rattus norvegicus [23]): 0.46%; ID/g (Rattus norvegicus [24]): 12.1; ID/g (Rattus norvegicus [25]): 0.81%; ID/g (Rattus norvegicus [26]): 0.2%; ID/g (Rattus norvegicus [27]): 0.34%; ID/g (Rattus norvegicus [28]): 0.24%
0.55% | 0.14% | 0.06% | 0.43% | 0.73% | 0.03% | 0.1% | 0.02% | 24.11% | 0.05% | 23.81% | 0.25% | 0.37% | 0.2% | 0.03% | 14.3 | 1.7 | 0.04% | 0.25% | 1.1 | CO[C@H](COCCCCCCCCCCCCc1cccc(I)c1)COP(=O)([O-])OCC[N+](C)(C)C | ID/g (Rattus norvegicus [21]): 0.34%; ID/g (Rattus norvegicus [22]): 0.28%; ID/g (Rattus norvegicus [23]): 0.33%; ID/g (Rattus norvegicus [24]): 11; ID/g (Rattus norvegicus [25]): 0.52%; ID/g (Rattus norvegicus [26]): 0.14%; ID/g (Rattus norvegicus [27]): 0.29%; ID/g (Rattus norvegicus [28]): 0.23%
